Most compounds without a hit are left out; they make up all but 4.7% or so of the library.
AHR activator – human AHR activation; 320,000 tested, 2.5% active; AHR-responsive luciferase reporter cells, luminescence; AID 2796; activation, % at 5 µM; in the data active = activation above about 47%;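 note: 0% = vehicle wells and 100% = reference agonist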
MC4R antagonist – antagonists of human melanocortin 4 receptor (MC4R). AID 540295. P32245. 360,000 tested, 0.48% active. inhibition, % at 6.5 µM. MC4R-expressing cells, MTII-stimulated cAMP, LANCE TR-FRET;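 active = inhibition above its plate's cutoff, the mean of tested wells on that plate plus 3 SD, cut at about 29% in these data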;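 note: 0% = Melanotan II alone and 100% = Melanotan II plus saturating MCL0020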
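system = U2OS cells with stable human MC4R expression | also added = Melanotan II challenge after compound preincubation | dosing = one concentration, 6.5 µM nominal | incubation = compound 30 min, challenge 1 h, detection 1 h | measured by = TR-FRET with Eu-cAMP and labeled anti-cAMP, 671 nm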
MC4R ag barr – human MC4R agonism via beta-arrestin. U2OS MC4R beta-arrestin complementation, luminescence; percent of melanotan II response, DMSO zero. 360,000 tested, 0.98% active. activation, % at 8.9 µM. AID 540308. P32245;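 active = activation above a per-plate cutoff, the mean activation of sample wells on that plate plus 3 SD, cut at about 8% in these data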
GAA850 FXN act – activators of GAA850 frataxin (FXN) promoter; HEK293 lucGAA850 FXN promoter luciferase reporter, 24 h; percent of 10 µM SAHA response; activation, % at 6 µM; 360,000 tested, 0.56% active; AID 540364;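 active = activation above the average of all compounds screened plus 3 SD, cutoff fixed separately per campaign, cut at about 7.5% in these data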;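 note: 0% = DMSO wells and 100% = 10 µM SAHA wells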
HTR2A ag – mouse HTR2A agonism via beta-arrestin recruitment; 360,000 tested, 0.66% active; CHO-K1 mHTR2A beta-arrestin complementation, luminescence; percent of 30 µM serotonin response; AID 624169; activation, % at 7.6 µM;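 active = activation above a run cutoff, the mean activation of all tested compounds plus 3 SD, cut at about 14% in these data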;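 note: 0% = plate median of compound wells and 100% = 30 µM serotonin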
OPRM1 ag – activates human mu opioid receptor in HTR2A counterscreen; AID 624380; U2OS OPRM1 beta-arrestin PathHunter, luminescence; DMSO 0%, DAMGO 9.3 µM 100%; activation, % at 9.3 µM; shares compounds with HTR2A ag; 2,300 tested, 5.3% active;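 active = mean activation above the mean of DMSO-only wells plus 3 SD, cut at about 0.5% in these data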
Target sequence (P35372 whole entry, looked up): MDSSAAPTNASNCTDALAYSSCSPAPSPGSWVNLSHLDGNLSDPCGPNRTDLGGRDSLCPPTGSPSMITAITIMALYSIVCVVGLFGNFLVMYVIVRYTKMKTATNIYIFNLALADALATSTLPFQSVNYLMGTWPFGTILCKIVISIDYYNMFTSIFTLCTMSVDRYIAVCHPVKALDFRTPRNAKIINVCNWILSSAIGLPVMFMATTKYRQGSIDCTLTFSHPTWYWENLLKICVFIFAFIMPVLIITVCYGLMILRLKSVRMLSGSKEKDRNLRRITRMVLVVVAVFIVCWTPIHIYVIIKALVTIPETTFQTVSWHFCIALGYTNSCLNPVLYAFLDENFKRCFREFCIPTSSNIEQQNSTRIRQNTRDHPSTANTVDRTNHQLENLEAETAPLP
m5-HT2A ag conf – mouse HTR2A agonism confirmed; shares compounds with HTR2A ag; CHO-K1 PathHunter beta-arrestin recruitment, luminescence; DMSO 0%, 30 µM serotonin 100%; activation, % at 7.6 µM; 2,300 tested, 19% active; AID 624381;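 active = mean activation across triplicates above the hit threshold derived in the original primary screen, cut at about 15% in these data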
The depositor's hits bear a star.

Screening CCCCC(=O)NC1(C(F)(F)F)NC(=O)N(Cc2ccccc2)C1=O (stereo not drawn) returned AHR activator 1, MC4R antagonist 8, MC4R ag barr -3, GAA850 FXN act 1 and HTR2A ag -2.
For Cn1ccc(C(=O)N/N=C/c2c[nH]c3ccccc23)n1 the results were AHR activator 42, MC4R antagonist -5, MC4R ag barr 1, GAA850 FXN act 4 and HTR2A ag 1.
`COc1ccc(NC(=O)CSc2c3c(nc4ccccc24)CCCC3)c(OC)c1` gave AHR activator 2, MC4R antagonist 20, MC4R ag barr -1, GAA850 FXN act -3 and HTR2A ag 4.
Cc1ccc(-c2nn(-c3ccccc3)cc2CO)o1 was read as AHR activator -1, MC4R antagonist -4, MC4R ag barr 0, GAA850 FXN act 4, HTR2A ag 15*, OPRM1 ag -1 and m5-HT2A ag conf -3.
Screening C=C1CCN(C(CC(C)C)C(=O)OC)S(=O)(=O)c2ccccc21 (stereo not drawn) returned AHR activator 1, MC4R antagonist 4, MC4R ag barr 0, GAA850 FXN act 0 and HTR2A ag -5.
Screening CCOc1ccc(CCNC(=O)c2ccc3c(=O)[nH]c4c(C(=O)NC(C)C)sc(=S)n4c3c2)cc1 returned AHR activator 1, MC4R antagonist -1, MC4R ag barr 1, GAA850 FXN act 2, HTR2A ag 19*, OPRM1 ag -1 and m5-HT2A ag conf 0.
COc1ccc(-c2csc(-n3ncc(C(=O)O)c3C(F)(F)F)n2)cc1 was read as AHR activator 9, MC4R antagonist 4, MC4R ag barr 2, GAA850 FXN act 3, HTR2A ag 15*, OPRM1 ag -1 and m5-HT2A ag conf -4.
`CCc1nc2ccc(C(=O)Nc3ccc4c(c3)OCC(=O)N4)cn2c1N(C)C(=O)C1CCCCC1` gave MC4R antagonist 7, MC4R ag barr 0, GAA850 FXN act -2 and HTR2A ag -4.
Screening CCOC(=O)c1c(NC(=O)c2ccccc2Cl)sc2c1CCc1ccccc1-2 returned AHR activator 23, MC4R antagonist 16, MC4R ag barr -2, GAA850 FXN act 2 and HTR2A ag -3.
Screening COC(=O)CC1C(=O)NCCN1C(=S)Nc1ccccc1 (stereo not drawn) returned AHR activator -1, MC4R antagonist 7, MC4R ag barr -3, GAA850 FXN act 1 and HTR2A ag 4.
For CC(=O)Nc1ccc(Oc2nc(-c3cccnc3)nc3sc4c(c23)CCCC4)cc1 the results were AHR activator 0, MC4R antagonist 4, MC4R ag barr -2, GAA850 FXN act 0 and HTR2A ag 4.
For COc1ccc(NC(=O)c2ccc(NC(=O)c3nc4nc(C)cc(C)n4n3)cc2)cc1 the results were MC4R antagonist 4, MC4R ag barr 1, GAA850 FXN act 1, HTR2A ag 15*, OPRM1 ag -1 and m5-HT2A ag conf -4.
COc1ccc(-n2nc3c(N4CCC(C(=O)NCCc5ccccc5C)CC4)nnc(C)c3c2C)cc1 was read as AHR activator 1, MC4R antagonist 5, MC4R ag barr -4, GAA850 FXN act 1 and HTR2A ag 10.
Cc1ccc(OCC(O)CN2CCN(c3ccccc3)CC2)cc1 (stereo not drawn) was read as AHR activator 2, MC4R antagonist 6, MC4R ag barr 1, GAA850 FXN act -1 and HTR2A ag 1.
`N#Cc1c(-c2ccccc2)[nH]c(=S)[nH]c1=O` gave AHR activator -1, MC4R antagonist 10, MC4R ag barr 0, GAA850 FXN act 1, HTR2A ag 22*, OPRM1 ag -1 and m5-HT2A ag conf -4.
CC(CCc1ccc(O)cc1)NCCc1ccc(O)c(O)c1 (stereo not drawn) was read as AHR activator -1, MC4R antagonist 13, MC4R ag barr -2, GAA850 FXN act 4, HTR2A ag 27*, OPRM1 ag 0 and m5-HT2A ag conf 120*.
For CCOc1ccc(Nc2nc(NCc3ccco3)nc(N)c2[N+](=O)[O-])cc1 the results were AHR activator 8, MC4R antagonist 19, MC4R ag barr -3, GAA850 FXN act 0 and HTR2A ag 10.
Screening COc1ccc(CCC(=O)NNC(=O)Cn2nc(C)cc2C)cc1 returned AHR activator 0, MC4R antagonist 6, MC4R ag barr -2, GAA850 FXN act 3, HTR2A ag 17*, OPRM1 ag -1 and m5-HT2A ag conf -7.
`OCC[C@H]1C[C@H](O)[C@@H](O)[C@@]2(Cc3ccccc3CO2)O1` gave AHR activator 3, MC4R antagonist 6, MC4R ag barr 0, GAA850 FXN act 0, HTR2A ag 17*, OPRM1 ag 0 and m5-HT2A ag conf 1.
Screening CN1CCn2cnc(C(=O)Nc3ccc(CNC(=O)OC(C)(C)C)cc3)c2C1=O returned MC4R antagonist -2, MC4R ag barr 1, GAA850 FXN act 1, HTR2A ag 16*, OPRM1 ag -1 and m5-HT2A ag conf -3.
For Cc1ccc(/C=C/C(=O)O)cc1S(=O)(=O)N1CCc2ccccc21 the results were AHR activator 3, MC4R antagonist 8, MC4R ag barr -2, GAA850 FXN act 0 and HTR2A ag -3.
`C=CCn1c2ccccc2c2nnc(SCCCn3c(=O)[nH]c4ccccc43)nc21` gave MC4R antagonist -30, MC4R ag barr 0, GAA850 FXN act 0, HTR2A ag 17*, OPRM1 ag 0 and m5-HT2A ag conf 3.
For O=C(/C=C/c1ccc([N+](=O)[O-])cc1)Nc1cccc(S(=O)(=O)NC2=NCCCCC2)c1 the results were AHR activator -1, MC4R antagonist 0, MC4R ag barr -1, GAA850 FXN act 1 and HTR2A ag -4.
For COc1cccc(Cn2cnc(-c3ccccc3OC)c2-c2cc(C)cc(C)c2)c1 the results were HTR2A ag -1.
For CCOc1ccc(CNC(=O)C(C)n2ccc3cc(S(=O)(=O)N4CCCC4)ccc32)cc1 (stereo not drawn) the results were AHR activator 1, MC4R antagonist -2, MC4R ag barr 0, GAA850 FXN act -2 and HTR2A ag 8.
Screening CCCc1nc2nc(C)c(NS(=O)(=O)c3ccc(CC(C)C)cc3)c(=O)n2[nH]1 returned AHR activator 3, MC4R antagonist 3, MC4R ag barr 2, GAA850 FXN act 1, HTR2A ag 16*, OPRM1 ag -1 and m5-HT2A ag conf -3.
`CC(CCc1ccccc1)NC(=O)c1ccccc1Cl` (stereo not drawn) gave AHR activator 5, MC4R antagonist -1, MC4R ag barr -2, GAA850 FXN act 2, HTR2A ag 24*, OPRM1 ag 0 and m5-HT2A ag conf -4.
Screening COc1ccccc1N/C(=N/S(=O)(=O)c1ccc(C)cc1)c1ccccc1 returned AHR activator 2, MC4R antagonist 4, MC4R ag barr -2, GAA850 FXN act -2 and HTR2A ag -1.

Screening data: PubChem, The Scripps Research Institute Molecular Screening Center
